Calls of active or inactive are those of the source. The calls are words filed in the database; no cut-off is given here.
Tests used:
Homo sapiens = organism: Homo sapiens; assay: Selectivity ratio of IC50 for human full-length recombinant HDAC1 expressed in baculovirus infected Sf9 insect cells to IC50 for human full-length recombinant HDAC6 expressed in baculovirus infected Sf9 insect cells
[1] = tested on: Lewis lung carcinoma cell line; assay: Cytotoxicity against mouse LL/2 cells at 0.8 uM after 72 hrs in presence of paclitaxel by crystal violet staining-based assay; assay type: functional, cell-based
[2] = target: T1, Protein deacetylase HDAC6 (Mus musculus) (UniProt Q9Z2V5); assay: Inhibition of HDAC6 in mouse LL/2 cells assessed as reduction in PD-L1 expression at 10 uM after 24 hrs by Western blot analysis; assay type: cell-based
T1 sequence (whole entry): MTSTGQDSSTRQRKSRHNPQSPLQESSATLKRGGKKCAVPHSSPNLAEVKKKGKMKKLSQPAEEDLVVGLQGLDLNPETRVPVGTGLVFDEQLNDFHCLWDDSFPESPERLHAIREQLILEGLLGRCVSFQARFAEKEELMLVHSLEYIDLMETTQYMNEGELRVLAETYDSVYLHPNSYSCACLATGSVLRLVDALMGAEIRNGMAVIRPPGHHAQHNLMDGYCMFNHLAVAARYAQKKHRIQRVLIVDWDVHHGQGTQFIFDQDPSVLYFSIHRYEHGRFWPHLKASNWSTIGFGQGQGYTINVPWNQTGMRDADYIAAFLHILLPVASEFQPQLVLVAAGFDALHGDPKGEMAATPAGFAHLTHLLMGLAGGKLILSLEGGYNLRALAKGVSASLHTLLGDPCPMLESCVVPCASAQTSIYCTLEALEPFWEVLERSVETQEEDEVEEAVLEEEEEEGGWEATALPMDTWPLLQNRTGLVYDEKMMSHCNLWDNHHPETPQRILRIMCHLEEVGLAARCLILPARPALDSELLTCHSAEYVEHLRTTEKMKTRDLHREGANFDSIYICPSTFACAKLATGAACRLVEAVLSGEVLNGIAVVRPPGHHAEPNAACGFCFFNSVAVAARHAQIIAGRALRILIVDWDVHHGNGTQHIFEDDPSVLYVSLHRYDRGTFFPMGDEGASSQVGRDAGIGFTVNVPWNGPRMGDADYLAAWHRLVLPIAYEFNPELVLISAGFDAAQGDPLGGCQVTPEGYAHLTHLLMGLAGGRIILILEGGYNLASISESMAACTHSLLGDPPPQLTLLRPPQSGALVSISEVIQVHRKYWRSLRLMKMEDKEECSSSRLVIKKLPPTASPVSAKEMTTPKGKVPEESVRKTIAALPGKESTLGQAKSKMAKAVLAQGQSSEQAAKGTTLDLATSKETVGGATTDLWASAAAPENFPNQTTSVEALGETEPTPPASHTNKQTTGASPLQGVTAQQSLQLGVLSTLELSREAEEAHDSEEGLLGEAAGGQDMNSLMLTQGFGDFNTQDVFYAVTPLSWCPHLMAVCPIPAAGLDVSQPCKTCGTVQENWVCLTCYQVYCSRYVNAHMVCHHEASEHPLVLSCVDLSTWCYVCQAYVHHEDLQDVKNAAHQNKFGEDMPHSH

[3] = target: T1, Protein deacetylase HDAC6 (Mus musculus); assay: Inhibition of HDAC6 in mouse LL/2 cells assessed as reduction in PD-L1 expression at 2 to 5 uM in presence of paclitaxel after 24 hrs by Western blot analysis; assay type: cell-based
[4] = tested on: Lewis lung carcinoma cell line; assay: Cytotoxicity against mouse LL/2 cells at 0.8 uM after 72 hrs in presence of paclitaxel by crystal violet staining-based assay relative to control; assay type: functional, cell-based
[5] = target: T1, Protein deacetylase HDAC6 (Mus musculus); assay: Inhibition of HDAC6 in mouse LL/2 cells assessed as induction of alpha tubulin acetylation at 4 uM in presence of paclitaxel after 24 hrs by Western blot analysis relative to control; assay type: cell-based
[6] = target: T1, Protein deacetylase HDAC6 (Mus musculus); assay: Inhibition of HDAC6 in mouse LL/2 cells assessed as induction of alpha tubulin acetylation at 0.8 uM in presence of paclitaxel after 24 hrs by Western blot analysis relative to control; assay type: cell-based
[7] = tested on: Lewis lung carcinoma cell line; assay: Induction of multi-nuclei formation in mouse LL/2 cells at 0.8 uM after 24 hrs in presence of paclitaxel by 4',6-diamidino-2-phenylindole staining-based assay; assay type: functional, cell-based
[8] = tested on: Lewis lung carcinoma cell line; assay: Antitumor activity against mouse LL/2 cells implanted in C57BL/6 mouse assessed as tumor growth inhibition at 20 mg/kg, po qd administered for 21 consecutive days; assay type: functional, organism-based
[9] = target: Histone deacetylase 1 (Homo sapiens) (UniProt Q13547); assay: Inhibition of HDAC1 in human A549 cells assessed as effect on histone H3 acetylation level at 1 uM after 24 hrs by Western blot analysis; assay type: cell-based
Chain of Histone deacetylase 1 (Homo sapiens) (Q13547 whole entry): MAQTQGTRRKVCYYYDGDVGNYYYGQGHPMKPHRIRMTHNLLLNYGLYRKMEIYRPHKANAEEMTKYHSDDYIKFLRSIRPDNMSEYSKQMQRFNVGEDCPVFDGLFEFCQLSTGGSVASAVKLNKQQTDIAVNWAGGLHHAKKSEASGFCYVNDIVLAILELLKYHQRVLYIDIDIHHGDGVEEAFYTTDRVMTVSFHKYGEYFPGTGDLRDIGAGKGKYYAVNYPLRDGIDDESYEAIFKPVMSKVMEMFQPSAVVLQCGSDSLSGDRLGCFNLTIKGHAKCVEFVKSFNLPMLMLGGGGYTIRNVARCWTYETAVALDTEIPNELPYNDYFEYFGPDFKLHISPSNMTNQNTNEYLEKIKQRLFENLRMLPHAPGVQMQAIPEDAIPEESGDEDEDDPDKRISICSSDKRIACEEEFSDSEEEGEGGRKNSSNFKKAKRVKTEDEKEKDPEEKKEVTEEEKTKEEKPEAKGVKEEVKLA

[10] = target: T1, Protein deacetylase HDAC6 (Mus musculus); assay: Inhibition of HDAC6 in mouse LL/2 cells assessed as induction of alpha tubulin acetylation at 0.8 uM after 24 hrs by Western blot analysis relative to control; assay type: cell-based
[11] = target: T1, Protein deacetylase HDAC6 (Mus musculus); assay: Inhibition of HDAC6 in mouse LL/2 cells assessed as reduction in PD-L1 expression at 2 to 10 uM after 24 hrs by Western blot analysis; assay type: cell-based
[12] = tested on: Lewis lung carcinoma cell line; assay: Cytotoxicity against mouse LL/2 cells at 0 to 10 uM after 72 hrs in presence of paclitaxel by MTT assay relative to control; assay type: functional, cell-based
Outline: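 Mouse LL/2 lung cancer cells cultured for 72 h with increasing inhibitor concentrations (0–10 μM) together with paclitaxel. Viability read by MTT. Combination assessed by the Chou-Talalay method as a combination index.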

[13] = tested on: Lewis lung carcinoma cell line; assay: Decrease in PD-L1 expression in mouse LL/2 cells at 10 uM after 24 hrs by Western blot analysis
[14] = tested on: Lewis lung carcinoma cell line; assay: Antitumor activity against mouse LL/2 cells implanted in C57BL/6 mouse assessed as tumor growth inhibition at 10 mg/kg, ip qd administered for 5 days; assay type: functional, organism-based

SMILES	Ratio IC50 (Homo sapiens)	further results
O=C(NO)c1ccc(Cn2c(=O)n(CCc3ccccc3)c(=O)c3ccc(F)cc32)cc1	1180	–
O=C(NO)c1ccc(Cn2c(=O)n(CCc3cccc(F)c3)c(=O)c3ccccc32)cc1	1320	–
O=C(NO)c1ccc(Cn2c(=O)n(CCc3ccc(O)cc3)c(=O)c3ccccc32)cc1	1820	–
O=C(NO)c1ccc(Cn2c(=O)n(CCc3cccc(C(F)(F)F)c3)c(=O)c3ccccc32)cc1	529	Activity [1]: Active
O=C(CCCCCCC(=O)Nc1ccccc1)NO	–	inhibition [2]: inactive
O=C(NO)c1ccc(Cn2c(=O)n(CCc3ccccc3)c(=O)c3ccc(O)cc32)cc1	259	–
COc1ccc2c(=O)n(CCc3ccccc3)c(=O)n(Cc3ccc(C(=O)NO)cc3)c2c1	235	–
O=C(NO)c1ccc(Cn2c(=O)n(CCc3ccccc3)c(=O)c3ccsc32)cc1	443	–
O=C(NO)c1ccc(Cn2c(=O)n(CCc3ccccc3)c(=O)c3cc(F)ccc32)cc1	235	–
O=C(NO)c1cc(Cn2c(=O)n(CCc3ccccc3)c(=O)c3ccccc32)cs1	> 8	–
O=C(NO)c1ccc(Cn2c(=O)n(CCc3ccccc3)c(=O)c3ccccc32)s1	1150	–
O=C(NO)c1ccc(Cn2c(=O)n(CCc3ccccc3)c(=O)c3cccnc32)cc1	384	–
COc1ccc(CCn2c(=O)c3ccccc3n(Cc3ccc(C(=O)NO)cc3)c2=O)cc1	369	–
O=C(NO)c1ccc(Cn2c(=O)n(CCc3ccccc3)c(=O)c3ccc(C(F)(F)F)cc32)cc1	13	–
O=C(NO)c1cccc(Cn2c(=O)n(CCc3ccccc3)c(=O)c3ccccc32)c1	> 2	–
Cc1ccc2c(=O)n(CCc3ccccc3)c(=O)n(Cc3ccc(C(=O)NO)cc3)c2c1	64	–
O=C(NO)c1ccc(Cn2c(=O)n(CCc3ccccc3)c(=O)c3ccccc32)cc1	2790	inhibition [3]: Active; Activity [4]: Active; inhibition [5]: Active; fold change (FC) [6]: 74.7; Activity [1]: Active; Activity [7]: Active; TGI [8]: inactive; inhibition [9]: inactive; fold change (FC) [10]: 42.7; inhibition [11]: Active; Activity [12]: Active
O=C(NO)c1ccc(Cn2c(=O)n(CCc3ccccc3)c(=O)c3cc(Cl)ccc32)cc1	539	–
CC(=O)O[C@H]1C(=O)[C@@]2(C)[C@H]([C@H](OC(=O)c3ccccc3)[C@]3(O)C[C@H](OC(=O)[C@H](O)[C@@H](NC(=O)c4ccccc4)c4ccccc4)C(C)=C1C3(C)C)[C@]1(OC(C)=O)CO[C@@H]1C[C@@H]2O	–	Activity [13]: Active; TGI [14]: inactive
O=C(NO)c1ccc(Cn2c(=O)n(CCc3ccc(F)cc3)c(=O)c3ccccc32)cc1	470	–
O=C(NO)c1ccc(Cn2c(=O)n(CCc3ccccc3)c(=O)c3ccc(C4CC4)cc32)cc1	86	–
O=C(NO)c1ccc(Cn2c(=O)n(CCc3ccccc3)c(=O)c3ccc(Cl)cc32)cc1	434	–

— ChEMBL document CHEMBL4330076, “Quinazolin-2,4-dione-Based Hydroxamic Acids as Selective Histone Deacetylase-6 Inhibitors for Treatment of Non-Small Cell Lung Cancer” (J Med Chem, 2019)
